Reference: ChEMBL document CHEMBL1128543, “Computer-aided design and synthesis of 5-substituted tryptamines and their pharmacology at the 5-HT1D receptor: discovery of compounds with potential anti-migraine properties” (J Med Chem, 1995)

How the values were obtained:
[1] = species on record: Oryctolagus cuniculus; test: Binding affinity against 5-hydroxytryptamine 1D receptor using rabbit saphenous vein assay.; type: tissue-based
In short: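 Male New Zealand White rabbit saphenous vein rings (4–5 mm) in Krebs–Henseleit at 37 °C, pH 7.4, gassed with 95% O₂:5% CO₂, under 2 g passive force. Tissues got 30 min pargyline (500 μM) and phenoxybenzamine (0.3 μM), then were washed and checked with 1 μM 5-HT. A cumulative 5-HT curve was followed 60 min later by a test agonist curve. Potency is p[A₅₀]; α is test max/5-HT max; n ≥ 3.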

[2] = molecular target: Beta-2 adrenergic receptor (Canis lupus familiaris) (UniProt P54833); test: Binding affinity towards Beta adrenergic receptor
[3] = molecular target: 5-hydroxytryptamine receptor 1D (Homo sapiens) (UniProt P28221); test: The compound was tested for intrinsic activity against 5-HT1D receptor; conditions: Oryctolagus cuniculus
In short: (§1)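 Rabbit saphenous vein rings (male New Zealand White; 4–5 mm) mounted on tungsten wires in Krebs–Henseleit buffer, pH 7.4, 37 °C, gassed with 95% O2/5% CO2, at 2 g passive force. Pretreated for 30 min with pargyline (500 μM) and phenoxybenzamine (0.3 μM), then washed. Cumulative 5-HT curve, then after 60 min a test agonist curve. Potency is p[A50]; α is test maximum/5-HT maximum; n ≥ 3.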

[4] = molecular target: T1, Adrenergic receptor alpha-2 (Rattus norvegicus, UniProt P22086+P19328+P22909); test: Binding affinity against Alpha-2 adrenergic receptor in rat cortex using [3H]-idazoxan as radioligand
T1 sequence (P22086 whole entry): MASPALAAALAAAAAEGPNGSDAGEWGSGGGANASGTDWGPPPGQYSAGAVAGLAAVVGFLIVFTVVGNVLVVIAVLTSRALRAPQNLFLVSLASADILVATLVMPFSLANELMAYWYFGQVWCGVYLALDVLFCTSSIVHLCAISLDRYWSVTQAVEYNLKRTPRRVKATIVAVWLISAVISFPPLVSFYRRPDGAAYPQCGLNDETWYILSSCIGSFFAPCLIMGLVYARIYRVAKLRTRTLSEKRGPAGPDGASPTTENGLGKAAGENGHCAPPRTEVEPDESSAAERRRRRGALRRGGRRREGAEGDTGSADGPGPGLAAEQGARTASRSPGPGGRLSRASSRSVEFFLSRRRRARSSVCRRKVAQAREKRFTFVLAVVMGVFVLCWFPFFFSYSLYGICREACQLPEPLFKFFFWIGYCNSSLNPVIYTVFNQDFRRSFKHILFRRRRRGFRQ
T1 sequence (P19328 whole entry): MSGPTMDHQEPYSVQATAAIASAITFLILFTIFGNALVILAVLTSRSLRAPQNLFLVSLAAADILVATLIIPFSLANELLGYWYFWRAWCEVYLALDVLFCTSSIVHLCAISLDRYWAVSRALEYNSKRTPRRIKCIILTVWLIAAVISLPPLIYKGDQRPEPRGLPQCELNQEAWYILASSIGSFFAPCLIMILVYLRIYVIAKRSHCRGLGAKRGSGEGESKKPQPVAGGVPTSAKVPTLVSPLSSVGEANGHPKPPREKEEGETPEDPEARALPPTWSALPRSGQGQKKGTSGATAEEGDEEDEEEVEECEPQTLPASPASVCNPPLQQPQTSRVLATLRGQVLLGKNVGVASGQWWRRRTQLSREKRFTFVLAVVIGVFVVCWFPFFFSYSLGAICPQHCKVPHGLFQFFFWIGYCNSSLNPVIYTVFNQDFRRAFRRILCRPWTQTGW
T1 sequence (P22909 whole entry): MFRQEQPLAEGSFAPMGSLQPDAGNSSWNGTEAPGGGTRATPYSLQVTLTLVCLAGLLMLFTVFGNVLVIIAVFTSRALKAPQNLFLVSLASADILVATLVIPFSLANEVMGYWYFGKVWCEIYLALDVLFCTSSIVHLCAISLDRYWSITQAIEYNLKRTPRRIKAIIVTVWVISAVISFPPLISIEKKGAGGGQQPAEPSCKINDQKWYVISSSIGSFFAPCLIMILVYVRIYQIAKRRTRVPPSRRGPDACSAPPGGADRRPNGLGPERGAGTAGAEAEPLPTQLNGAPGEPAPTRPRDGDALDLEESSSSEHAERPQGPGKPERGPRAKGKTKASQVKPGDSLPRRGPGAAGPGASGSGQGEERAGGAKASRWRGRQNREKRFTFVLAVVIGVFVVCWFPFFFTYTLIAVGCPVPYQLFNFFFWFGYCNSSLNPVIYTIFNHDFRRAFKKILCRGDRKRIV
In short: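 Competition binding on rat cortex with [³H]idazoxan (7 nM, about K_D) against a wide test range run in duplicate. Incubation was 30 min at 27 °C in 50 mM Tris-HCl, 5 mM CaCl₂, 0.1% ascorbate and 10 mM pargyline. Assays were ended by rapid filtration and read by scintillation. Values are pK_i or pIC₅₀, mean of n ≥ 3.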

[5] = molecular target: 5-hydroxytryptamine receptor 2A (Homo sapiens) (UniProt P28223); conditions: Oryctolagus cuniculus
[6] = molecular target: Histamine H1 receptor (Homo sapiens) (UniProt P35367); test: Binding affinity against H1 receptor using rabbit saphenous vein assay.; type: tissue-based; conditions: Oryctolagus cuniculus, target entry is the homologue from another species
[7] = molecular target: D(1A) dopamine receptor (Homo sapiens) (UniProt P21728); test: Binding affinity was evaluated by Dopamine receptor D1 agonism in the calf striatum by displacing SCH 23390; type: tissue-based; conditions: Oryctolagus cuniculus
[8] = molecular target: D(2) dopamine receptor (Homo sapiens) (UniProt P14416); test: Binding affinity against Dopamine receptor D2 using rabbit saphenous vein assay.; type: tissue-based; conditions: Oryctolagus cuniculus, target entry is the homologue from another species
[9] = molecular target: D(1A) dopamine receptor (Rattus norvegicus, UniProt P18901); test: Binding affinity against dopamine receptor D1 in rat striatum using [3H]SCH-23390 as radioligand; type: tissue-based
In short: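 Displacement of [³H]SCH23390 (0.3 nM, about K_D) from rat striatum homogenate, with test compounds run in duplicate over a wide range. Incubation was 30 min at 27 °C in 50 mM Tris-HCl with 5 mM CaCl₂, 0.1% w/v ascorbate and 10 mM pargyline. Assays were filtered and washed with ice-cold buffer, and bound label was counted by scintillation. Results are pK_i or pIC₅₀, n ≥ 3.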

[10] = molecular target: 5-hydroxytryptamine receptor 1D (Homo sapiens) (UniProt P28221); test: The compound was tested for binding affinity against 5-HT1D receptor; conditions: Oryctolagus cuniculus; in short: as §1

Chain of 5-hydroxytryptamine receptor 1D (Homo sapiens) (P28221 whole entry): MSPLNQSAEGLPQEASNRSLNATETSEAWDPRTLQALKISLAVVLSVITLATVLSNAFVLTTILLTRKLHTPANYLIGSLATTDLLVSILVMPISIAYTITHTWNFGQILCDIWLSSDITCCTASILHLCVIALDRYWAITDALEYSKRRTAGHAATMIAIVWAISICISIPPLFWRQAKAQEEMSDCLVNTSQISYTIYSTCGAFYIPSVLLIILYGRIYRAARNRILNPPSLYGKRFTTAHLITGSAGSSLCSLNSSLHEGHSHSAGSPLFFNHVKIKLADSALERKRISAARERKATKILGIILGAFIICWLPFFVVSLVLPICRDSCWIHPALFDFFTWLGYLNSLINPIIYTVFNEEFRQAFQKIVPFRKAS
Chain of Beta-2 adrenergic receptor (Canis lupus familiaris) (P54833 whole entry, looked up): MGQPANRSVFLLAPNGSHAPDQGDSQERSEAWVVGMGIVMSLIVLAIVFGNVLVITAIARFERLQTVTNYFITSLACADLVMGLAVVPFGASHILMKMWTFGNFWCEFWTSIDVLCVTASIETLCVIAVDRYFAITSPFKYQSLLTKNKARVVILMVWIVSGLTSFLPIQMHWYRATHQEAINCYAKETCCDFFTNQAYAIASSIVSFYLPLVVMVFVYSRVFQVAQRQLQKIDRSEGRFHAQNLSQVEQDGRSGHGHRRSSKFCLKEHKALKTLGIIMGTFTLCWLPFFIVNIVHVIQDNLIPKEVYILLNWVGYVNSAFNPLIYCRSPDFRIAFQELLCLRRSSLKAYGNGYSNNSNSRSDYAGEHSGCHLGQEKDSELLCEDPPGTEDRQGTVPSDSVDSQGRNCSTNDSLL
Chain of D(2) dopamine receptor (Homo sapiens) (P14416 whole entry): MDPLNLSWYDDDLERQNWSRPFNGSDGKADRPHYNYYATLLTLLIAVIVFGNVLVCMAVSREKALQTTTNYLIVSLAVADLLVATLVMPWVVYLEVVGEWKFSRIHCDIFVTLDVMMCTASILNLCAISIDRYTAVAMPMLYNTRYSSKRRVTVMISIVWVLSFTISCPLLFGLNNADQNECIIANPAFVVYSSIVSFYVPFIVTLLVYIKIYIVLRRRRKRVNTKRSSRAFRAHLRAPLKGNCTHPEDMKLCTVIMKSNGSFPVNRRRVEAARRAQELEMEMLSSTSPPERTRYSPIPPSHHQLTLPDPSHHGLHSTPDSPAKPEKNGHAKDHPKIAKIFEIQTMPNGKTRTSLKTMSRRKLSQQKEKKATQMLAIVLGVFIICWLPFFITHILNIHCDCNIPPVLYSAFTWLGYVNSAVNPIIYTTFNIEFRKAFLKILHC
Chain of D(1A) dopamine receptor (P18901 whole entry): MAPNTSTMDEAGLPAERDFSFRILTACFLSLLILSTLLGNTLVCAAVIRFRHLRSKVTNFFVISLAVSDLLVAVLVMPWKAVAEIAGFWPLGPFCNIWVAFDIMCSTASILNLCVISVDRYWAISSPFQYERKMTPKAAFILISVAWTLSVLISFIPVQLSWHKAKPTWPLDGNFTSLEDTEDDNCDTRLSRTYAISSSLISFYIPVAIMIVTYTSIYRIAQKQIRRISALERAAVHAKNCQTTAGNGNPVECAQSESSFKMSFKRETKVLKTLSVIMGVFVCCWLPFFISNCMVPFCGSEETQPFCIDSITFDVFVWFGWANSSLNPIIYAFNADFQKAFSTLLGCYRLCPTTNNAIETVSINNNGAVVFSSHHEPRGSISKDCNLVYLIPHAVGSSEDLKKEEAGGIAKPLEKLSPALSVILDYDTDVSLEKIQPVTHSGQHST
Chain of D(1A) dopamine receptor (Homo sapiens) (P21728 whole entry): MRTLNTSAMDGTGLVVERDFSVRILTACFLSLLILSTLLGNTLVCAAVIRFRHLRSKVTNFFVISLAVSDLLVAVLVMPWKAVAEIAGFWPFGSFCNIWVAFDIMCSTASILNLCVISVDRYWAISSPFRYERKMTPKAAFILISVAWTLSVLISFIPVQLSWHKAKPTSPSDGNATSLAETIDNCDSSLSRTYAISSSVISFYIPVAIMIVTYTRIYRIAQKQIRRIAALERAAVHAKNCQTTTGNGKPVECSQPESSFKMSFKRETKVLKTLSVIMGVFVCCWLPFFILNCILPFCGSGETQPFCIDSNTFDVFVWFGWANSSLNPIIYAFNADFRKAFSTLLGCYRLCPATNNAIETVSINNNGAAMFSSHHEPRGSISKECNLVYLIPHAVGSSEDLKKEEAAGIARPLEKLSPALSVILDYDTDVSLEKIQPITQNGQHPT
Chain of Histamine H1 receptor (Homo sapiens) (P35367 whole entry): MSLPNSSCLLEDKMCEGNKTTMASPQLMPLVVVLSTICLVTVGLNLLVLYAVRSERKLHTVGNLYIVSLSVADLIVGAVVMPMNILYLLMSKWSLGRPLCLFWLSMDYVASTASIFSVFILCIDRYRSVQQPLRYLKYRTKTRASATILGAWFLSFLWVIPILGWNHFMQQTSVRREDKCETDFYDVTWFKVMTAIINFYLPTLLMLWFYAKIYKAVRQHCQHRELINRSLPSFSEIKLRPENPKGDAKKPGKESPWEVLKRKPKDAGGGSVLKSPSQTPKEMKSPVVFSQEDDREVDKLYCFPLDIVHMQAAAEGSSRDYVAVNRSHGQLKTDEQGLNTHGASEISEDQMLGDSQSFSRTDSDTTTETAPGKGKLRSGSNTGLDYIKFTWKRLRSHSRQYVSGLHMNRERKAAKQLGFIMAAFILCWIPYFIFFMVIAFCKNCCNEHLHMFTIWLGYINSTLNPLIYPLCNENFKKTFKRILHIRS
Chain of 5-hydroxytryptamine receptor 2A (Homo sapiens) (P28223 whole entry): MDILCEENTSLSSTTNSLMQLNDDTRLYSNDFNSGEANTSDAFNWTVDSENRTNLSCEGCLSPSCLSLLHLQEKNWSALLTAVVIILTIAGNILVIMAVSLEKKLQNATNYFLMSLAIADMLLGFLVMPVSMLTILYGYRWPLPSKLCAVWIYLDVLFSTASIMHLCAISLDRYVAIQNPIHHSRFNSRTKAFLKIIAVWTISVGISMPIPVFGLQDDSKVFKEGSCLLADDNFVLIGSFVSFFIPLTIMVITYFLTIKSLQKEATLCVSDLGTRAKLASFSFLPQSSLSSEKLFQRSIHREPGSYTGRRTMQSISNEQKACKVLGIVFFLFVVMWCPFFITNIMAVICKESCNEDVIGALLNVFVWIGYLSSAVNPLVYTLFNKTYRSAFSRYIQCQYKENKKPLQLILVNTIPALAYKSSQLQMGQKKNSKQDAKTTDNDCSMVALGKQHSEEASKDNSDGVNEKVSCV

p[A50] [1]: < 4.5
p[A50] [2]: < 4
Intrinsic activity [3]: 0.77
Kd [4]: 7 nM
p[A50] [5]: 6.6
p[A50] [6]: 5.5
p[A50] [7]: < 4
p[A50] [8]: < 4
Kd [9]: 0.3 nM
p[A50] [10]: 6.8
Structure (SMILES): CN(C)CCc1c[nH]c2ccc(C[C@H]3COC(=O)N3)cc12 [ZOLMITRIPTAN]
